# Rows were chosen to be rich in hits. Some 2.3% of all compounds tested hit in one or more screens of this group.
# MEKK3 PB1 HTS: modulators of MEKK3-MEK5 PB1 binding, primary screen, biochemical, wildtype MEKK3, multiplex bead flow cytometry, Alexa488-MEK5 | Mitogen-activated protein kinase kinase kinase 3 (Homo sapiens), Q99759 | bead-based flow cytometry, Alexa488-MEK5 binding to MEKK3; actives lie on both sides; 0 = blocked by unlabeled MEK5, 100 = vehicle | binding response (% of control), % at 10 µM | 1.4% of 290,000 active | AID 1529, 2009;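 active = binding response more than 3 SD above or below the average of its plate-row segment, actives on both sides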;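 also: Alexa488 bead fluorescence after subtracting the streptavidin-only scavenger bead signal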
# Target sequence (Q99759 whole entry, looked up): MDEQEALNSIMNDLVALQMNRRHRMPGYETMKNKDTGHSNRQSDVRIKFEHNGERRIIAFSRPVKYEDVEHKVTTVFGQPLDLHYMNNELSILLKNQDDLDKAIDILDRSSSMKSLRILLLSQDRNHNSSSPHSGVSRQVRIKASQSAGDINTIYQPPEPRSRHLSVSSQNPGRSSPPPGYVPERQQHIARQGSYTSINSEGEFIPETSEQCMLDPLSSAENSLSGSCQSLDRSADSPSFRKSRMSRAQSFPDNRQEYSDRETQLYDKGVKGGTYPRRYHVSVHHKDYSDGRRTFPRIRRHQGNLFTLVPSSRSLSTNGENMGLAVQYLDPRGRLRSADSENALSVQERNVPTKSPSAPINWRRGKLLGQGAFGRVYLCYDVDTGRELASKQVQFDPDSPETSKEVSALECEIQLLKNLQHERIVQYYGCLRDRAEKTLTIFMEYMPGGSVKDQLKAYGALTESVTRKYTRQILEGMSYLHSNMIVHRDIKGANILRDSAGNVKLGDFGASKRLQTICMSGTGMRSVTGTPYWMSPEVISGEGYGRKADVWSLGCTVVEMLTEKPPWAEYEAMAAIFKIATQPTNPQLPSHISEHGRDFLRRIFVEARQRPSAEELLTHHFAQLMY
# MEKK2wt PB1 HTS: modulators of MEK5 binding to wildtype MEKK2, primary screen, biochemical, multiplex bead flow cytometry, Alexa488-MEK5; Mitogen-activated protein kinase kinase kinase 2 (Homo sapiens), Q9Y2U5; Alexa488-MEK5 binding to MEKK2 WT; actives lie on both sides; binding response (% of control), % at 10 µM; 1.1% of 290,000 active; in the data active = binding response below about 67% or above about 130%
# Arr AP2 block: inhibitors of beta-arrestin/AP2 binding, primary screen, biochemical, GPCR trafficking, flow cytometry. beta-arrestin 1 C-terminal peptide binding to AP2 beta2-adaptin appendage (human). FITC-arrestin peptide / GST-AP2 beads; AP2 beta2 appendage carries R879A mutation. inhibition, % at 10 µM. 0.31% of 340,000 active. AID 504490, 2011;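 active = inhibition above a set limit, near 3 SD of compounds lacking own fluorescence, cut at about 54% in these data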
#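 System: GST-AP2 R879A glutathione beads. Medium: PBS with 0.05% Tween 20 and 0.1% BSA. Also added: FITC-arrestin peptide, 50 nM. Incubation: 12 min plus 1 h, RT. Measured by: high-throughput flow cytometry of beads, ex 488, em 535 nm. Evaluation: percent drop in bead-associated FITC signal.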
# MEKK2 mut-MEK5: MEK5 binding signal on mutant MEKK2 PB1, primary screen, biochemical, multiplex bead flow cytometry, Alexa488-MEK5; Alexa488-MEK5 binding to MEKK2 mutant; percent response, % at 10 µM; 0.35% of 290,000 active; AID 1530, 2009; in the data active = percent response above about 24%, passing the limit was not always enough
# MEKK2wt confirm: modulators of MEK5 binding to wildtype MEKK2, confirmation, biochemical, single concentration, multiplex bead flow cytometry | Alexa488-MEK5 binding to MEKK2 WT; actives lie on both sides | binding response (% of control), % at 10 µM | 2.4% of 5,900 active | shares compounds with MEKK3 PB1 HTS; in the data active = binding response below about 16% or above about 210%; inactive = in between
# MEKK2mut confirm: mutant MEKK2 PB1-MEK5 binding signal retest – biochemical, single concentration, multiplex bead flow cytometry, confirmation. shares compounds with MEKK3 PB1 HTS. Alexa488-MEK5 binding to MEKK2 mutant. percent response, % at 10 µM. 2% of 5,900 active. AID 1893, 2009; in the data active = percent response mostly above about 71%, no sharp cut-off; inactive = mostly below about 38%;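 also: higher means compound restores mutant binding toward wildtype level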
# MEKK3-MEK5 inh: MEKK3 wild-type PB1 binding to MEK5, inhibitors, confirmation, biochemical, bead multiplex flow cytometry, single concentration, wildtype; binding response (% of control), % at 10 µM; Alexa488-MEK5 binding to MEKK3; active compounds read low; shares compounds with MEKK3 PB1 HTS; 1.8% of 5,900 active; AID 1894, 2009;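 active = binding response below 72% of control, or above a set upper limit, though filed actives all read lower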;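 also: lower values mean stronger disruption of MEK5 binding to MEKK3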
# A number is an active result; . = inactive; / = not tested or not shown; [ ] = dose if it differs, or a comment.
SMILES,MEKK3 PB1 HTS,MEKK2wt PB1 HTS,Arr AP2 block,MEKK2 mut-MEK5,MEKK2wt confirm,MEKK2mut confirm,MEKK3-MEK5 inh
CC1Oc2cc3c(-c4c(O)cc(O)c5c(O)c6c(cc45)OC(C)C(C)C6=O)c(O)cc(O)c3c(O)c2C(=O)C1C (centres undefined),.,.,.,.,/,/,/
NC(N)=N/N=C/c1ccc(N(c2ccccc2)c2ccccc2)cc1,.,235.0,.,73.0,.,.,.
CN(C)CCN(CC1CCCN(Cc2ccccc2F)C1)C(=O)Cc1ccccc1F (centres undefined),.,.,.,30.0,.,.,.
CC(N)Cc1c[nH]c2ccc(OCc3cccs3)cc12 (centres undefined),.,140.0,.,.,.,.,.
O=C1CC(N2CCC(n3c(=O)[nH]c4ccccc43)CC2)C(=O)N1c1ccc(F)cc1 (centres undefined),.,.,.,.,/,/,/
Fc1cccc(C2NCCc3[nH]cnc32)c1 (centres undefined),.,.,.,.,/,/,/
CCOc1cc2c(cc1OCC)-n1cccc1C(c1ccc(C(C)C)cc1)NC2 (centres undefined),.,141.0,.,.,.,.,.
CNCC(O)c1cc(OCc2ccccc2)c(OCc2ccccc2)cc1F (centres undefined),.,138.0,.,.,.,.,.
Cc1ccc2c(c1)[C@@H]1CN(C)CC[C@@H]1N2C(=O)Nc1cccc(C(F)(F)F)c1,.,139.0,.,.,.,.,.
CC(NS(=O)(=O)OCC(Cl)(Cl)Cl)c1ccccc1 (centres undefined),.,.,.,.,/,/,/
COc1cccc(C2CC3C(=O)C=CC2N3Cc2ccccc2)c1 (centres undefined),157.0,.,.,.,.,.,.
Cc1ccc2c(c1)C1CN(C)CCC1N2C(=O)Nc1cccc(C(F)(F)F)c1 (centres undefined),.,.,.,.,/,/,/
O=C1NC(=O)N(c2ccc(Cl)cc2)C(=O)/C1=C\c1ccc(Sc2nc3ccccc3[nH]2)o1,.,.,.,.,/,/,/
O=c1[nH]c2ccccc2n1C1CCN(CCCC(c2ccc(F)cc2)c2ccc(F)cc2)CC1,.,146.0,.,31.0,.,.,.
COc1ccc(C2c3c(nc(C)[nH]c3=O)Oc3c2c(=O)oc2ccccc32)cc1 (centres undefined),.,.,/,.,/,/,/
COC(=O)C1=C(c2c(C)noc2C)C[C@@H]2CC[C@H]1N2C(=O)NCC1CC1,/,/,.,/,/,/,/
CC1=C(C/C(C)=C/c2ccccc2)/C(=C/CO)[C@H](O)[C@](C)(O)C12CC2,.,.,.,.,/,/,/
CNc1ccc2nc3ccccc3[n+](C)c2c1,.,2.0[inhibitor],.,.,.,.,.
N#Cc1c(Cl)nc(Cl)c2c1CCN(Cc1ccccc1)C2,183.0,.,.,.,.,.,.
Clc1ccc(C2NCCc3[nH]cnc32)cc1 (centres undefined),.,137.0,.,51.0,.,.,.
ClCCNc1nc2ccc(Cl)cc2[nH]1,.,.,.,.,/,/,/
COc1ccc(-c2nn(CCC#N)cc2C(=O)Nc2ccc(C(C)=O)cc2)cc1[N+](=O)[O-],.,.,.,.,/,/,/
c1ccc(CN2CCN(Cc3ccc4ccccc4c3)CC2)cc1,.,.,.,.,/,/,/
CN(C)CCN(CC1CCCN(Cc2ccccc2F)C1)C(=O)Cc1c(F)cccc1F (centres undefined),.,.,.,.,/,/,/

# High-throughput results (PubChem)
